Data taken from BindingDB's records for doi:10.1016/j.bmcl.2017.11.026 (Padmashri Vikhe Patil College of Arts, 2018).

molecular target: T1, Tumor necrosis factor (Homo sapiens, UniProt P01375); assay: Inhibition of LPS-induced TNF-alpha production in human MNC suspension after 20 hrs by radioimmunoassay
T1 sequence (P01375 whole entry): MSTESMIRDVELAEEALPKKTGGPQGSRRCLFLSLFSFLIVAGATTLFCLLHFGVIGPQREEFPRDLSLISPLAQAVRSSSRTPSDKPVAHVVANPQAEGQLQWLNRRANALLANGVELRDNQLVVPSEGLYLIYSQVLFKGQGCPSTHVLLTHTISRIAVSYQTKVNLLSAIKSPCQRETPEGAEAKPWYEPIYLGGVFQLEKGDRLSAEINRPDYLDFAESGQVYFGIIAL

| Structure (SMILES) | IC50 |
| --- | --- |
| COc1ccc([C@@H]2CNC(=O)C2)cc1OC1CCCC1 (racemic) [Adeo] | 0.2 µM |

molecular target: T1, Tumor necrosis factor; assay: Inhibition of LPS-induced TNF-alpha production in human PBMC preincubated for 30 mins followed by LPS addition measured after 5 hrs by ELISA
How it was run: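 Donor blood diluted 1:1 in PBS; PBMCs isolated on histopaque, washed, resuspended in RPMI 1640 with 10% FBS and antibiotics, 1 x 10^6 cells/ml (viability ≥98%). Compounds at 0.03–100 μM in DMSO (final 0.5%) for 30 min at 37 °C, 5% CO2, then E. coli 0127:B8 LPS 1 µg/mL final for 5 h. Supernatant TNF-α by ELISA; % inhibition vs vehicle; IC50 mean of three independent experiments.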

| Structure (SMILES) | IC50 |
| --- | --- |
| Nc1ncc(-c2ccc3ncc(S(N)(=O)=O)n3n2)cc1C(F)(F)F | 4 µM |
| O=S(=O)(c1cnc2ccc(-c3cccnc3)nn12)N1CCN(Cc2ccccc2)CC1 | 18 µM |
| O=S(=O)(c1cnc2ccc(Cl)nn12)N1CCN(c2ccccn2)CC1 | > 30 µM |
| O=S(=O)(NCC1CCCO1)c1cnc2ccc(-c3cncc(F)c3)nn12 (configuration not stated) | 4 µM |
| CS(=O)(=O)c1ccc(-c2ccc3ncc(S(=O)(=O)N4CCC(C#N)(c5ccccc5)CC4)n3n2)cc1 | 8 µM |
| O=S(=O)(c1cnc2ccc(Cl)nn12)N1CCN(c2ccccc2)CC1 | 30 µM |
| COc1cccc(CNS(=O)(=O)c2cnc3ccc(-c4ccc(S(C)(=O)=O)cc4)nn23)c1 | 28 µM |
| O=S(=O)(NCC1CCCO1)c1cnc2ccc(-c3cccnc3)nn12 (configuration not stated) | 4 µM |
| CCN1CCN(S(=O)(=O)c2cnc3ccc(-c4cncc(C(F)(F)F)c4)nn23)CC1 | 9 µM |
| COc1cccc(CNS(=O)(=O)c2cnc3ccc(-c4ccc(OC)nc4)nn23)c1 | > 30 µM |
| O=S(=O)(NCC1CCCO1)c1cnc2ccc(Cl)nn12 (configuration not stated) | 30 µM |
| O=S(=O)(c1cnc2ccc(-c3cncc(F)c3)nn12)N1CCN(Cc2ccccc2)CC1 | > 30 µM |
| N#CC1(c2ccccc2)CCN(S(=O)(=O)c2cnc3ccc(-c4cncc(C(F)(F)F)c4)nn23)CC1 | 20 µM |
| N#CC1(c2ccccc2)CCN(S(=O)(=O)c2cnc3ccc(-c4cncc(F)c4)nn23)CC1 | > 30 µM |
| Nc1ncc(-c2ccc3ncc(S(=O)(=O)N4CCN(c5ccccn5)CC4)n3n2)cc1C(F)(F)F | 11 µM |
| COc1ccc(-c2ccc3ncc(S(=O)(=O)NCC4CCCO4)n3n2)cc1 (configuration not stated) | 4 µM |
| COc1cccc(CNS(=O)(=O)c2cnc3ccc(-c4cncc(C(F)(F)F)c4)nn23)c1 | > 30 µM |
| CS(=O)(=O)c1ccc(-c2ccc3ncc(S(=O)(=O)NCC4CCCO4)n3n2)cc1 (configuration not stated) | > 30 µM |
| O=S(=O)(NCC1CCCO1)c1cnc2ccc(-c3cncc(C(F)(F)F)c3)nn12 (configuration not stated) | > 30 µM |
| N#CC1(c2ccccc2)CCN(S(=O)(=O)c2cnc3ccc(Cl)nn23)CC1 | 25 µM |
| COc1ccc(-c2ccc3ncc(S(=O)(=O)N4CCN(c5ccccn5)CC4)n3n2)cn1 | > 30 µM |

| Structure (SMILES) | IC50 |
| --- | --- |
| CS(=O)(=O)c1ccc(-c2ccc3ncc(S(=O)(=O)N4CCN(Cc5ccccc5)CC4)n3n2)cc1 | 12 µM |
| O=S(=O)(c1cnc2ccc(-c3cncc(C(F)(F)F)c3)nn12)N1CCN(c2ccccn2)CC1 | 11 µM |
| CCN1CCN(S(=O)(=O)c2cnc3ccc(-c4ccc(S(C)(=O)=O)cc4)nn23)CC1 | 15 µM |
| CCN1CCN(S(=O)(=O)c2cnc3ccc(-c4cccnc4)nn23)CC1 | 15 µM |
| COc1cccc(CNS(=O)(=O)c2cnc3ccc(-c4cnc(N)c(C(F)(F)F)c4)nn23)c1 | > 30 µM |
| CCN1CCN(S(=O)(=O)c2cnc3ccc(-c4cncc(F)c4)nn23)CC1 | > 30 µM |
| O=S(=O)(c1cnc2ccc(Cl)nn12)N1CCN(Cc2ccccc2)CC1 | 30 µM |
| O=S(=O)(c1cnc2ccc(-c3cccnc3)nn12)N1CCN(c2ccccn2)CC1 | 11 µM |
| CCN1CCN(S(=O)(=O)c2cnc3ccc(Cl)nn23)CC1 | > 30 µM |
| NS(=O)(=O)c1cnc2ccc(Cl)nn12 | 28 µM |
| O=S(=O)(c1cnc2ccc(-c3cncc(F)c3)nn12)N1CCN(c2ccccn2)CC1 | 28 µM |
| COc1ccc(-c2ccc3ncc(S(=O)(=O)NCC4CCCO4)n3n2)cn1 (configuration not stated) | 6 µM |
| CS(=O)(=O)c1ccc(-c2ccc3ncc(S(=O)(=O)N4CCN(c5ccccn5)CC4)n3n2)cc1 | 12 µM |
| N#CC1(c2ccccc2)CCN(S(=O)(=O)c2cnc3ccc(-c4cccnc4)nn23)CC1 | 7 µM |
| COc1cccc(CNS(=O)(=O)c2cnc3ccc(-c4cncc(F)c4)nn23)c1 | 6 µM |
| CCN1CCN(S(=O)(=O)c2cnc3ccc(-c4ccc(OC)cc4)nn23)CC1 | 20 µM |
| COc1cccc(CNS(=O)(=O)c2cnc3ccc(-c4cccnc4)nn23)c1 | 0.3 µM |
| COc1cccc(CNS(=O)(=O)c2cnc3ccc(Cl)nn23)c1 | > 30 µM |
| COc1ccc(-c2ccc3ncc(S(=O)(=O)N4CCC(C#N)(c5ccccc5)CC4)n3n2)cc1OC | 0.5 µM |
| CCN1CCN(S(=O)(=O)c2cnc3ccc(-c4ccc(OC)nc4)nn23)CC1 | 20 µM |
